Laboratory results: ChEMBL document CHEMBL4376884, “Toward a Rational Design of Polyamine-Based Zinc-Chelating Agents for Cancer Therapies” (J Med Chem, 2020)
Calls of active or inactive are those of the source. No cut-off for these calls is given here.

What was measured:
[1] = Metal chelating activity assessed as Zn2+-compound complex formation by measuring stability constant for ZnL(OH) using pre-Zn2+-complexed compound (ZnL) in 0.15M NaCl at 298.1K by potentiometric titration analysis
Procedure, shortened: (§1)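 Glass-electrode potentiometric titration with an Ag/AgCl reference in saturated KCl. The electrode was calibrated as an [H+] probe against standardized HCl with CO₂-free NaOH, using Gran's method (pKw 13.73(1)). Range was pH 2.0–11.0, with metal and ligand at 1×10⁻³ to 5×10⁻³ M in 1:1 ratio. At least two curves per compound were merged and fitted with HYPERQUAD.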

[2] = species: Homo sapiens; assay: Induction of apoptosis in human SP53 cells assessed as increase in caspase-3/7 activation at 10 uM incubated for 48 hrs by luminometric caspase-glo 3/7 assay; format: functional, cell-based
Procedure, shortened: (§2)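 Cells in RPMI or DMEM with 10% heat-inactivated FBS and penicillin/streptomycin, 37 °C, 5% CO2, treated with 10 µM compound for 48 h. Caspase-3 and caspase-7 activity read by luminescent Caspase-Glo 3/7 assay, reported as fold induction over untreated cells; mean ± SD of three independent experiments, each in triplicate.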

[3] = tested on: Jurkat; assay: Antiproliferative activity against human Jurkat cells assessed as reduction in cell viability at 10 uM incubated for 48 hrs by cell titer-glo assay; format: functional, cell-based
Procedure, shortened: (§3)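 Cells plated and treated 24 h later with 10 µM compound for 48 h; viable cells quantified by CellTiter-Glo ATP luminescence. Expressed as percentage of viable cells relative to untreated; mean ± SD of three independent experiments, each in triplicate.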

[4] = Metal chelating activity assessed as Zn2+-compound complex formation by measuring stability constant for ZnHL in 0.15M NaCl at 298.1K by potentiometric titration analysis; procedure, shortened: as §1
[5] = tested on: PC-3; assay: Cell cycle arrest in human PC3 cells assessed as cell accumulation at G1 phase at 10 uM incubated for 48 hrs by propidium iodide staining based flow cytometry analysis relative to control; format: functional
[6] = Metal chelating activity assessed as Zn2+-compound complex formation by measuring stability constant for ZnHL using pre-Zn2+-complexed compound (ZnL) in 0.15M NaCl at 298.1K by potentiometric titration analysis; procedure, shortened: as §1
[7] = tested on: Fibroblast; assay: Cytotoxicity against human Fibroblast assessed as reduction in cell viability incubated for 48 hrs by cell titer-glo assay; format: cell-based
Procedure, shortened: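 Dose-response: cells plated, treated 24 h later for 48 h, then ATP measured by CellTiter-Glo luminescence. IC50 given as mean ± SD from three independent experiments, each in triplicate. Fibroblasts came from individuals. Cells were kept in RPMI or DMEM with 10% heat-inactivated FBS and penicillin/streptomycin at 37 °C, 5% CO2.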

[8] = tested on: PC-3; assay: Cell cycle arrest in human PC3 cells assessed as cell accumulation at G1 phase at 10 uM incubated for 24 hrs by propidium iodide staining based flow cytometry analysis relative to control; format: functional
[9] = tested on: LN-229; assay: Induction of apoptosis in human LN229 cells at 10 uM incubated for 24 to 48 hrs by annexin V-FITC and propidium iodide staining based flow cytometric analysis; format: functional, cell-based
[10] = tested on: PC-3; assay: Induction of apoptosis in human PC3 cells assessed as late apoptotic cells at 10 uM incubated for 72 hrs by annexin V-FITC and propidium iodide staining based flow cytometry analysis (reference value: 0.52 %); format: functional
[11] = tested on: PC-3; assay: Induction of apoptosis in human PC3 cells at 10 uM incubated for 24 to 48 hrs by annexin V-FITC and propidium iodide staining based flow cytometric analysis; format: functional, cell-based
[12] = species: Homo sapiens; assay: Antiproliferative activity against human SKMG3 cells assessed as reduction in cell viability at 10 uM incubated for 48 hrs by cell titer-glo assay; format: functional, cell-based; procedure, shortened: as §3
[13] = tested on: Z-138; assay: Antiproliferative activity against human Z138 cells assessed as reduction in cell viability at 10 uM incubated for 48 hrs by cell titer-glo assay; format: functional, cell-based; procedure, shortened: as §3
[14] = Metal chelating activity assessed as Zn2+-compound complex formation by measuring stability constant for ZnL(OH) in 0.15M NaCl at 298.1K by potentiometric titration analysis; procedure, shortened: as §1
[15] = tested on: LN-229; assay: Induction of cellular senescence in human LN229 cells assessed as cells with irregular shape at 10 uM incubated for 24 hrs by phase contrast microscopy; format: functional, cell-based
Procedure, shortened: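 LN229 and PC3 cells, 12×10^4 per well in 6-well plates, treated with 10 µM compound for 24 h. Senescence-associated β-gal staining: fixed in 2% formaldehyde/0.2% glutaraldehyde for 10 min at RT, stained with 1 mg/mL X-gal at 37 °C for 24 h without CO2. Blue cells counted in at least 10 fields at 10x and given as percent of total; four independent experiments. Morphology viewed by phase contrast at ×100.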

[16] = tested on: LN-229; assay: Induction of cell morphological changes in human LN229 cells assessed as cell rounding at 10 uM incubated for 24 to 48 hrs by phase contrast microscopy; format: functional, cell-based
Procedure, shortened: (§4)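 LN229 and PC3 cells exposed to 10 µM compound for the indicated time-points, then imaged live by phase-contrast microscopy for morphology.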

[17] = tested on: Jurkat; assay: Induction of apoptosis in human Jurkat cells assessed as increase in caspase-3/7 activation at 10 uM incubated for 48 hrs by luminometric caspase-glo 3/7 assay; format: functional, cell-based; procedure, shortened: as §2
[18] = Metal chelating activity assessed as Zn2+-compound complex formation by measuring stability constant for ZnL in 0.15M NaCl at 298.1K by potentiometric titration analysis; procedure, shortened: as §1
[19] = tested on: LN-229; assay: Induction of cell morphological changes in human LN229 cells assessed as random membrane blebbing at 10 uM incubated for 24 to 48 hrs by phase contrast microscopy; format: functional, cell-based; procedure, shortened: as §4
[20] = tested on: JeKo-1; assay: Induction of apoptosis in human JeKo1 cells assessed as increase in caspase-3/7 activation at 10 uM incubated for 48 hrs by luminometric caspase-glo 3/7 assay; format: functional, cell-based; procedure, shortened: as §2
[21] = tested on: LN-229; assay: Cell cycle arrest in human LN229 cells assessed as cell accumulation at G2/M phase at 10 uM incubated for 48 hrs by propidium iodide staining based flow cytometry analysis relative to control; format: functional
[22] = Metal chelating activity assessed as Zn2+-compound complex formation by measuring stability constant for ZnL(OH) in 0.15M NaCl and hydroalcoholic solutions (H2O/EtOH 70:30) at 298.1K by potentiometric titration analysis; procedure, shortened: as §1
[23] = Metal chelating activity assessed as Zn2+-compound complex formation by measuring stability constant for ZnL in 0.15M NaCl and hydroalcoholic solutions (H2O/EtOH 70:30) at 298.1K by potentiometric titration analysis; procedure, shortened: as §1
[24] = Metal chelating activity assessed as Zn2+-compound complex formation by measuring stability constant for ZnL(OH) using pre-Zn2+-complexed compound (ZnL) in 0.15M NaCl and hydroalcoholic solutions (H2O/EtOH 70:30) at 298.1K by potentiometric titration analysis; procedure, shortened: as §1

| SMILES | Activity [2] | Activity [3] | Activity [5] | IC50 [7] | Activity [8] | Activity [9] | Activity [10] | Activity [11] | Activity [12] | Activity [13] | Activity [15] | Activity [16] | Activity [17] | Activity [19] | Activity [20] | Activity [21] | other results |
| --- | --- | --- | --- | --- | --- | --- | --- | --- | --- | --- | --- | --- | --- | --- | --- | --- | --- |
| c1ccc(CNCCN(CCNCc2ccccn2)Cc2ccc3ccccc3c2)nc1 | Active | Active | 73.4% | 29.7 µM | 73.7% | Active | 11.68% | Active | Active | Active | Active | Active | Active | Active | Active | 14.4% | log K [1]: -10.8; log K [4]: 16.7; log K [6]: 3.65; log K [14]: 2.25; log K [18]: 13 |
| CN(CCNCc1ccccn1)CCNCc1ccccn1 | Active | Active | 57.2% | 20.5 µM | 71.1% | Active | 12.63% | Active | Active | Active | Active | Active | Active | Active | Active | 20.2% | log K [22]: 2.81; log K [23]: 13.4; log K [24]: -10.6 |
